Measurements reported in ChEMBL document CHEMBL1221342, “Synthesis and in vitro antitumor activity of new 4,5-dihydropyrazole derivatives” (Bioorg Med Chem, 2010).

Columns and labels:
Format in all cases: functional
CCRF-CEM = assay: Growth inhibition of human CCRF-CEM cells after 48 hrs by SRB assay
Outline: (§1)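 NCI 60-cell-line screen. Cells grown in RPMI1640 with 5% fetal calf serum and 2 mM L-glutamine, with inoculum density set by cell line. Preincubated 24 h, then given compound in DMSO at 10^-4 to 10^-8 M (five 10-fold steps) for 48 h continuous exposure. Growth measured by SRB protein assay. GI50, TGI and LC50 reported as –log molar.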

HL-60(TB) = assay: Growth inhibition of human HL-60(TB) cells after 48 hrs by SRB assay; settings: HL-60, 48 h
Outline: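 NCI 60-cell-line screen: cells grown in RPMI1640 with 5% fetal calf serum and 2 mM L-glutamine, preincubated 24 h, then exposed to compound in DMSO at five concentrations (10^-4 to 10^-8 M) for 48 h continuous exposure. Growth estimated by sulforhodamine B protein assay; reported as pGI50 (-log molar concentration inhibiting net cell growth by 50%).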

[1] = Growth inhibition of human […] cells after 48 hrs by SRB assay; outline: as §1
SR = assay: Growth inhibition of human SR cells after 48 hrs by SRB assay; outline: as §1
EKVX = assay: Growth inhibition of human EKVX cells after 48 hrs by SRB assay; outline: as §1
HOP-62 = assay: Growth inhibition of human HOP62 cells after 48 hrs by SRB assay; settings: HOP-62, 48 h; outline: as §1
NCI-H322M = assay: Growth inhibition of human NCI-H322M cells after 48 hrs by SRB assay; outline: as §1
NCI-H460 = assay: Growth inhibition of human NCI-H460 cells after 48 hrs by SRB assay; settings: NCI-H460, 48 h; outline: as §1
HCC 2998 = assay: Growth inhibition of human HCC2998 cells after 48 hrs by SRB assay; settings: HCC 2998, 48 h; outline: as §1
HCT-15 = assay: Growth inhibition of human HCT15 cells after 48 hrs by SRB assay; settings: HCT-15, 48 h; outline: as §1
SF-295 = assay: Growth inhibition of human SF295 cells after 48 hrs by SRB assay; settings: SF-295, 48 h; outline: as §1
SF-539 = assay: Growth inhibition of human SF539 cells after 48 hrs by SRB assay; settings: SF-539, 48 h; outline: as §1
SNB-75 = assay: Growth inhibition of human SNB75 cells after 48 hrs by SRB assay; settings: SNB-75, 48 h; outline: as §1
U-251 = assay: Growth inhibition of human U251 cells after 48 hrs by SRB assay; settings: U-251, 48 h; outline: as §1
Malme-3M = assay: Growth inhibition of human MALME-3M cells after 48 hrs by SRB assay; outline: as §1
M14 = assay: Growth inhibition of human M14 cells after 48 hrs by SRB assay; settings: M14, 48 h; outline: as §1
SK-MEL-2 = assay: Growth inhibition of human SK-MEL-2 cells after 48 hrs by SRB assay; settings: SK-MEL-2, 48 h; outline: as §1
SK-MEL-28 = assay: Growth inhibition of human SK-MEL-28 cells after 48 hrs by SRB assay; settings: SK-MEL-28, 48 h; outline: as §1
SK-MEL-5 = assay: Growth inhibition of human SK-MEL-5 cells after 48 hrs by SRB assay; settings: SK-MEL-5, 48 h; outline: as §1
UACC-62 = assay: Growth inhibition of human UACC62 cells after 48 hrs by SRB assay; settings: UACC-62, 48 h; outline: as §1
IGROV-1 = assay: Growth inhibition of human IGROV1 cells after 48 hrs by SRB assay; settings: IGROV-1, 48 h; outline: as §1
OVCAR-3 = assay: Growth inhibition of human OVCAR-3 cells after 48 hrs by SRB assay; settings: OVCAR-3, 48 h; outline: as §1
OVCAR-4 = assay: Growth inhibition of human OVCAR4 cells after 48 hrs by SRB assay; settings: OVCAR-4, 48 h; outline: as §1
OVCAR-8 = assay: Growth inhibition of human OVCAR8 cells after 48 hrs by SRB assay; settings: OVCAR-8, 48 h; outline: as §1
NCI/ADR-RES = assay: Growth inhibition of human NCI/ADR-RES cells after 48 hrs by SRB assay; outline: as §1
SK-OV-3 = assay: Growth inhibition of human SKOV3 cells after 48 hrs by SRB assay; settings: SK-OV-3, 48 h; outline: as §1
786-0 = assay: Growth inhibition of human 786-0 cells after 48 hrs by SRB assay; settings: 786-0, 48 h; outline: as §1
CAKI-1 = assay: Growth inhibition of human Caki1 cells after 48 hrs by SRB assay; settings: CAKI-1, 48 h; outline: as §1
RXF 393 = assay: Growth inhibition of human RXF393 cells after 48 hrs by SRB assay; settings: RXF 393, 48 h; outline: as §1
TK-10 = assay: Growth inhibition of human TK10 cells after 48 hrs by SRB assay; settings: TK-10, 48 h; outline: as §1
UO-31 = assay: Growth inhibition of human UO31 cells after 48 hrs by SRB assay; settings: UO-31, 48 h; outline: as §1
PC-3 = assay: Growth inhibition of human PC3 cells after 48 hrs by SRB assay; settings: PC-3, 48 h; outline: as §1
DU-145 = assay: Growth inhibition of human DU145 cells after 48 hrs by SRB assay; settings: DU-145, 48 h; outline: as §1
MCF7 = assay: Growth inhibition of human MCF7 cells after 48 hrs by SRB assay; settings: MCF7, 48 h; outline: as §1
[2] = Growth inhibition of human Hs 578T cells after 48 hrs by SRB assay; outline: as §1
BT-549 = assay: Growth inhibition of human BT549 cells after 48 hrs by SRB assay; settings: BT-549, 48 h; outline: as §1
MDA-MB-468 = assay: Growth inhibition of human MDA-MB-468 cells after 48 hrs by SRB assay; settings: MDA-MB-468, 48 h; outline: as §1

COc1cc(C2CC(c3cccc(O)c3)=NN2C(C)=O)cc(OC)c1OC (configuration not stated)
GI50 (CCRF-CEM): 1 µM | TGI (CCRF-CEM; read-out: pTGI (converted)): 5.01 µM | GI50 (HL-60(TB)): 1.58 µM | TGI (HL-60(TB); read-out: pTGI (converted)): 5.01 µM | GI50 [1]: 1 µM | TGI ([1]; read-out: pTGI (converted)): 5.01 µM | GI50 (SR): 0.1 µM | TGI (SR; read-out: pTGI (converted)): > 100 µM | GI50 (EKVX): 6.31 µM | TGI (EKVX; read-out: pTGI (converted)): > 100 µM | GI50 (HOP-62): 0.126 µM | TGI (HOP-62; read-out: pTGI (converted)): 2 µM | GI50 (NCI-H322M): 3.98 µM | TGI (NCI-H322M; read-out: pTGI (converted)): > 100 µM | GI50 (NCI-H460): 2 µM | TGI (NCI-H460; read-out: pTGI (converted)): 10 µM | GI50 (HCC 2998): 2 µM | TGI (HCC 2998; read-out: pTGI (converted)): 15.8 µM | GI50 (HCT-15): 0.794 µM | TGI (HCT-15; read-out: pTGI (converted)): > 100 µM | GI50 (SF-295): 0.316 µM | TGI (SF-295; read-out: pTGI (converted)): 5.01 µM | GI50 (SF-539): 2 µM | TGI (SF-539; read-out: pTGI (converted)): 6.31 µM | GI50 (SNB-75): 0.398 µM | GI50 (U-251): 2.51 µM | TGI (U-251; read-out: pTGI (converted)): > 100 µM | GI50 (Malme-3M): 2.51 µM | TGI (Malme-3M; read-out: pTGI (converted)): > 100 µM | GI50 (M14): 0.794 µM | TGI (M14; read-out: pTGI (converted)): > 100 µM | GI50 (SK-MEL-2): 6.31 µM | TGI (SK-MEL-2; read-out: pTGI (converted)): > 100 µM | GI50 (SK-MEL-28): 5.01 µM | TGI (SK-MEL-28; read-out: pTGI (converted)): > 100 µM | GI50 (SK-MEL-5): 0.631 µM | TGI (SK-MEL-5; read-out: pTGI (converted)): 5.01 µM | GI50 (UACC-62): 2.51 µM | TGI (UACC-62; read-out: pTGI (converted)): > 100 µM | GI50 (IGROV-1): 3.98 µM | TGI (IGROV-1; read-out: pTGI (converted)): > 100 µM | GI50 (OVCAR-3): 1.26 µM | TGI (OVCAR-3; read-out: pTGI (converted)): 3.98 µM | GI50 (OVCAR-4): 6.31 µM | TGI (OVCAR-4; read-out: pTGI (converted)): > 100 µM | GI50 (OVCAR-8): 5.01 µM | TGI (OVCAR-8; read-out: pTGI (converted)): > 100 µM | GI50 (NCI/ADR-RES): 1.26 µM | TGI (NCI/ADR-RES; read-out: pTGI (converted)): 3.98 µM | GI50 (SK-OV-3): 2.51 µM | TGI (SK-OV-3; read-out: pTGI (converted)): > 100 µM | GI50 (786-0): 1.26 µM | TGI (786-0; read-out: pTGI (converted)): 3.98 µM | GI50 (CAKI-1): 2.51 µM | TGI (CAKI-1; read-out: pTGI (converted)): > 100 µM | GI50 (RXF 393): 3.98 µM | TGI (RXF 393; read-out: pTGI (converted)): > 100 µM | GI50 (TK-10): 7.94 µM | TGI (TK-10; read-out: pTGI (converted)): > 100 µM | GI50 (UO-31): 10 µM | TGI (UO-31; read-out: pTGI (converted)): > 100 µM | GI50 (PC-3): 2 µM | TGI (PC-3; read-out: pTGI (converted)): > 100 µM | GI50 (DU-145): 3.16 µM | GI50 (MCF7): 0.501 µM | TGI (MCF7; read-out: pTGI (converted)): 10 µM | GI50 [2]: 0.794 µM | TGI ([2]; read-out: pTGI (converted)): 7.94 µM | GI50 (BT-549): 5.01 µM | TGI (BT-549; read-out: pTGI (converted)): > 100 µM | GI50 (MDA-MB-468): 0.501 µM | TGI (MDA-MB-468; read-out: pTGI (converted)): 10 µM
